Here are results for four molecules from ChEMBL document CHEMBL1629653, “CMY-31 and CMY-36 cephalosporinases encoded by ColE1-like plasmids” (Antimicrob Agents Chemother, 2009).

Where only a bound is given, the exact number is not on record here.

Experiment [1] can be described thus: Activity of CMY-2 by spectrophotometry. A digest of the protocol:
(§1)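 CMY β-lactamases purified from sonicated, ultracentrifuge-clarified extracts of E. coli DH5α clones (pB-cmy36, pB-cmy2) by Q- then S-Sepharose ion exchange (>90% pure by SDS-PAGE); steady-state hydrolysis kinetics measured spectrophotometrically, CMY-2 run in parallel.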

A short description of experiment [2]: Ratio of Kcat to Km of CMY-2 by spectrophotometry. The essentials: as §1

By Km is commonly meant the substrate concentration at which the rate is half of its maximum. Broadly, the kcat is the maximal rate divided by the concentration of active sites. In general, kcat/Km refers to the second-order rate constant that governs catalysis at low substrate concentration. With `O=C(Cc1cccs1)N[C@@H]1C(=O)N2C(C(=O)[O-])=C(C[n+]3ccccc3)CS[C@H]12`, in experiment [1], the Km was 120 µM and the kcat stood at 300 s⁻¹. Further, in experiment [2], the kcat/Km came out at 2.5e+06 M⁻¹ s⁻¹.
As to `CC1(C)S[C@@H]2[C@H](NC(=O)Cc3ccccc3)C(=O)N2[C@H]1C(=O)O`, in experiment [1], the Km was found to be 0.4 µM and the kcat came to 10 s⁻¹. Also, in experiment [2], the kcat/Km was 2.5e+07 M⁻¹ s⁻¹.
On to `O=C(Cc1cccs1)N[C@@H]1C(=O)N2C(C(=O)O)=C(/C=C/c3ccc([N+](=O)[O-])cc3[N+](=O)[O-])CS[C@H]12`, for which, in experiment [1], the Km was 10 µM and the kcat is 980 s⁻¹. For the same molecule, the kcat/Km in experiment [2] turned out to be 9.8e+07 M⁻¹ s⁻¹.
In the case of `CO/N=C(\C(=O)N[C@@H]1C(=O)N2C(C(=O)O)=C(COC(C)=O)CS[C@H]12)c1csc(N)n1`, in experiment [1], the kcat was under 0.01 s⁻¹.
